From paper PMC4245983 (Biochemistry, 2014)
Entries after “also recorded” stand apart in the source; their conditions may differ.

Key:
[1] = test system: HscA; assay: Steady-state ATPase assay of HscA variants; assay type: biochemical, Escherichia coli; conditions: for fold increase in ATPase activity vs HscA386 / fold increase in ATPase activity vs WT HscA: 1 μM HscA, 1 mM ATP, HMKD pH 7.3, 25 °C; for fold increase in ATPase activity vs HscA386: relative to HscA386; for fold increase in ATPase activity vs WT HscA: relative to WT HscA
Summary of the method: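 Steady-state hydrolysis at 25 °C in HMKD (50 mM HEPES pH 7.3, 150 mM KCl, 10 mM MgCl2, 1 mM DTT) with 1 μM HscA variant and 1 mM ATP. Pi release was followed continuously by EnzChek enzyme-coupled assay at 360 nm and converted via a Pi standard curve to min–1. Three or more replicates. Linker peptide was dissolved in HMKD with 10% DMSO and added at 5–500 μM final.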

[2] = test system: WT HscA; assay: Steady-state ATPase assay of WT HscA with HscB or IscU; assay type: biochemical, Escherichia coli; conditions: for effect on ATPase activity of WT HscA: 50-fold molar excess of HscB or IscU, 25 °C, n = 3
Summary of the method: (§1)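 HscB or IscU (50-fold molar excess, 50 μM) was added to 1 μM HscA variant (full-length WT or NBD construct). Reactions used HMKD buffer pH 7.3 with 1 mM ATP at 25 °C. Phosphate release was monitored continuously by EnzChek coupled assay at 360 nm, calibrated with a Pi standard curve. Three or more replicates.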

[3] = test system: HscA386; assay: Steady-state ATPase assay of HscA386; assay type: biochemical, Escherichia coli; conditions: for effect on ATPase activity of HscA386: 50:1 molar ratio (50 μM HscB or IscU), 25 °C, n = 3; for effect on ATPase activity of HscA386 by linker peptide: 5–500 μM linker peptide, 1 μM HscA386, HMKD with 10% DMSO
[4] = test system: HscA389; assay: Steady-state ATPase assay of HscA389 with HscB or IscU; assay type: biochemical, Escherichia coli; conditions: 50:1 molar ratio (50 μM HscB or IscU), 25 °C, n = 3
Summary of the method: as §1

[5] = test system: HscA395; assay: Steady-state ATPase assay of HscA395 with HscB or IscU; assay type: biochemical, Escherichia coli; conditions: 50:1 molar ratio (50 μM HscB or IscU), 25 °C, n = 3
Summary of the method: as §1

[6] = test system: WT HscA; conditions: J-domain interactions; cited from earlier work
[7] = test system: IscU; conditions: cited from earlier work
[8] = test system: HscA; assay: ATPase activity as a function of ATP concentration; assay type: biochemical, Escherichia coli; conditions: for Vmax from Michaelis-Menten fit: 2–1000 μM ATP, 1 μM HscA, HMKD pH 7.3, 25 °C, n = 3; for apparent ATP binding affinity, comparison of HscA386 and HscA395: from Km comparison
Summary of the method: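 NBD constructs (stop codons at residue 387 or 396; DEAE then Superdex 75 purification) were used at 1 μM in HMKD (50 mM HEPES pH 7.3, 150 mM KCl, 10 mM MgCl2, 1 mM DTT), 25 °C. ATP was 2, 4, 10, 40, 100 and 1000 μM. Pi release was monitored continuously by EnzChek coupled assay at 360 nm against a Pi standard curve. Means of three replicates were fit by nonlinear Michaelis–Menten regression for Km and Vmax.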

[9] = test system: HscA386; assay: 2D 1H-15N TROSY-HSQC linker peptide binding to HscA386; set-up: species or system Escherichia coli; conditions: 0.2 mM [U-15N]HscA386, 3 mM linker peptide (15-fold molar excess), TED buffer, 900 MHz
[10] = Solubility of linker peptide; assay type: physicochemical; conditions: TED buffer pH 7.5 without DMSO, upper limit concentration of 3 mM
[11] = Differential scanning fluorimetry; assay type: physicochemical; conditions: relative to HscA386
Summary of the method: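 2 μM protein in 5 mM HEPES pH 7.3, 10 mM MgCl2, 10 mM KCl with 10 μM SYPRO orange, in triplicate. Heated 15–99 °C in a real-time PCR instrument; excitation 492 nm, emission 610 nm. Tm was taken where the first derivative of fluorescence reached its minimum.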

[12] = test system: HscA386(T212V); assay: 2D 1H-15N TROSY-HSQC nucleotide binding to HscA386; set-up: species or system Escherichia coli; conditions: TED buffer lacking Mg2+, pH 7.5, 10 mM ATP
Summary of the method: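 0.3 mM [U-15N]-labelled NBD construct (expressed in Rosetta Blue DE3 in M9 medium with 1 g/L 15NH4Cl, 0.4 mM IPTG, 4 h). Solvent was TED buffer with 7% D2O and 0.02% sodium azide. 2D 1H–15N TROSY-HSQC spectra were taken without nucleotide and with 10 mM ATP at 25 °C, 800 MHz, and compared.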

**Q.** Which results are given for “HscA389: NBD of HscA containing a short (three-amino acid) linker peptide, LLL motif”?
**A.** fold increase in ATPase activity vs HscA386 [1]: 7 fold; fold increase in ATPase activity vs WT HscA [1]: 9 fold

**Q.** What does the source list for HscB: Hsp40-type cochaperone of HscA?
**A.** fold increase in ATPase activity of WT HscA ([2]; 1 μM WT HscA with 50 μM HscB): 8 factor; effect on ATPase activity of WT HscA [2]: enhanced; effect on ATPase activity of HscA386 [3]: not affected; also recorded: did not elicit any stimulation of ATPase activity; also recorded: neither the isolated NBD (HscA386) nor the NBD with a full interdomain liker (HscA395) was receptive to ATPase stimulation; effect on ATPase activity of HscA389 [4]: not affected; also recorded: did not elicit any stimulation of ATPase activity; effect on ATPase activity of HscA395 [5]: not affected; also recorded: did not elicit any stimulation of ATPase activity; also recorded: neither the isolated NBD (HscA386) nor the NBD with a full interdomain liker (HscA395) was receptive to ATPase stimulation; HscB-mediated activation of full-length HscA ATPase activity [6]: sensitive to HscB-mediated activation of ATPase activity; preferential binding to conformational state of IscU [7]: binds preferentially to the S-state

**Q.** Which results are given for “HscA386: isolated nucleotide-binding domain (NBD) of HscA”?
**A.** Vmax from Michaelis-Menten fit [8]: 0.039 ± 0.001 min^–1; apparent ATP binding affinity, comparison of HscA386 and HscA395 [8]: equivalent; also recorded: identical within experimental error

**Q.** What does the source list for “IscU: scaffold protein, substrate of HscA”?
**A.** effect on ATPase activity of WT HscA [2]: enhanced; effect on ATPase activity of HscA386 [3]: no effect on the ATPase activities of any of the NBD variants; also recorded: not affected; effect on ATPase activity of HscA389 [4]: no effect on the ATPase activities of any of the NBD variants; also recorded: not affected; effect on ATPase activity of HscA395 [5]: no effect on the ATPase activities of any of the NBD variants; also recorded: not affected

**Q.** For LLLDVIPLS [linker peptide], which “effect on ATPase activity of HscA386 by linker peptide” value [3] is on record?
**A.** A concentration dependence was observed

**Q.** And the “effect on ATPase activity of HscA386 by linker peptide” value ([3]; listed as synthetic peptide)?
**A.** stimulated its ATPase activity

**Q.** And the “binding of linker peptide to HscA386 (chemical shift perturbation)” value [9]?
**A.** widespread chemical shift perturbations, including distinct broadening of some signals; also recorded: relatively weaker binding interactions; also recorded: weakly binding

**Q.** What about the “binding of linker peptide to HscA386 (chemical shift perturbation)” value ([9]; listed as synthetic peptide) of the same molecule?
**A.** widespread NMR chemical shift perturbations indicative of a binding interaction

**Q.** What about the “solubility of linker peptide in TED buffer” value [10] of the same molecule?
**A.** partially dissolved

**Q.** What does the source list for “HscA395: NBD of HscA containing the full-length (nine-amino acid) linker peptide”?
**A.** fold increase in ATPase activity vs HscA386 [1]: 13 fold; fold increase in ATPase activity vs WT HscA [1]: 17 fold; fold faster ATP hydrolysis than HscA386 in the presence of linker peptide ([1]; relative to HscA386 + 500 μM linker peptide): 3 fold; Vmax from Michaelis-Menten fit [8]: 0.446 ± 0.016 min^–1; apparent ATP binding affinity, comparison of HscA386 and HscA395 [8]: equivalent; also recorded: identical within experimental error; basal thermostability vs HscA386 [11]: higher than those of HscA386; also recorded: increases basal thermostability in comparison to that of HscA386

**Q.** With Nc1ncnc2c1ncn2[C@@H]1O[C@H](COP(=O)(O)OP(=O)(O)OP(=O)(O)O)[C@@H](O)[C@H]1O [ATP] as the molecule, how does the “ATP binding in the absence of Mg2+ (TROSY-HSQC)” value [12] read?
**A.** nearly superimposable
